Measured values taken from ChEMBL document CHEMBL1275427, “Antimicrobial susceptibilities of geographically diverse clinical human isolates of Leptospira” (2008).
Values after ≈ are worked out from the molar mass of the structure shown.

Key:
Type in all cases: functional
[1] = Antimicrobial activity against Leptospira interrogans serovar Icterohaemorrhagiae isolate 9 by broth microdilution method
In short: (§1)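 Strains grown 7 days in EMJH medium at 30°C; inoculum counted by Petroff-Hausser chamber under dark-field microscopy and added at 2 × 10^6 organisms/ml. Twofold serial dilutions in EMJH, final 32.0 to 0.016 μg/ml (units/ml for penicillin), 96-well round-bottom plates, 30°C. alamarBlue added day 3; colour read day 5. MIC is lowest concentration without blue-to-pink change. Triplicate runs, median reported; L. interrogans Icterohaemorrhagiae quality control.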

Leptospira weilii [2] = assay: Antimicrobial activity against Leptospira weilii isolate 6 by broth microdilution method; in short: as §1
[3] = Antimicrobial activity against Leptospira interrogans serovar Icterohaemorrhagiae isolate 3 by broth microdilution method; in short: as §1
Leptospira weilii [4] = assay: Antimicrobial activity against Leptospira weilii isolate 8 by broth microdilution method; in short: as §1
[5] = Antimicrobial activity against Leptospira interrogans serovar Pyrogenes isolate 5 by broth microdilution method; in short: as §1
[6] = Antimicrobial activity against Leptospira interrogans serovar Grippotyphosa isolate 2 by broth microdilution method
In short: (§2)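 Serial twofold dilutions in EMJH medium, final 32.0 to 0.016 μg/ml (units/ml for penicillin). Inoculum from 7-day EMJH cultures grown at 30°C, counted by Petroff-Hausser chamber under dark-field microscopy, added at 2 × 10^6 organisms/ml. Plates incubated at 30°C; alamarBlue added on day 3 and colour read on day 5. MIC is the lowest concentration without blue-to-pink change; median of triplicate runs.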

[7] = Antimicrobial activity against Leptospira interrogans serovar Bataviae isolate 1 by broth microdilution method; in short: as §1
[8] = Antimicrobial activity against Leptospira interrogans serovar Icterohaemorrhagiae isolate 10 by broth microdilution method; in short: as §1
[9] = Antimicrobial activity against Leptospira interrogans serovar Pomona isolate 12 by broth microdilution method; in short: as §1
[10] = Antimicrobial activity against Leptospira interrogans isolate 7 by broth microdilution method; in short: as §2
[11] = Antimicrobial activity against Leptospira interrogans serovar Pomona isolate 4 by broth microdilution method; in short: as §1
[12] = Antimicrobial activity against Leptospira interrogans serovar Canicola isolate 11 by broth microdilution method; in short: as §1
[13] = test system: Leptospira kirschneri serovar Grippotyphosa; assay: Antimicrobial activity against Leptospira kirschneri serovar Grippotyphosa isolate 13 by broth microdilution method; in short: as §2
[14] = Leptospira interrogans, isolate 9, read-out: MIC
[15] = Leptospira weilii, isolate 6, read-out: MIC
[16] = Leptospira interrogans, isolate 3, read-out: MIC
[17] = Leptospira weilii, isolate 8, read-out: MIC
[18] = Leptospira interrogans, isolate 5, read-out: MIC
[19] = Leptospira interrogans, isolate 1, read-out: MIC
[20] = Leptospira interrogans, isolate 10, read-out: MIC
[21] = Leptospira interrogans, isolate 12, read-out: MIC
[22] = Leptospira interrogans, isolate 7, read-out: MIC
[23] = Leptospira interrogans, isolate 4, read-out: MIC
[24] = Leptospira interrogans, isolate 11, read-out: MIC
[25] = Leptospira kirschneri, isolate 13, read-out: MIC

Structure (SMILES)	MIC [1, 14] [µg/mL]	MIC (Leptospira weilii [2]; [15]) [µg/mL]	MIC [3, 16] [µg/mL]	MIC (Leptospira weilii [4]; [17]) [µg/mL]	MIC [5, 18] [µg/mL]	MIC [6] [µg/mL]	MIC [7, 19] [µg/mL]	MIC [8, 20] [µg/mL]	MIC [9, 21] [µg/mL]	MIC [10, 22] [µg/mL]	MIC [11, 23] [µg/mL]	MIC [12, 24] [µg/mL]	MIC [13, 25] [µg/mL]	other results
CC1(C)S[C@@H]2[C@H](NC(=O)[C@H](N)c3ccccc3)C(=O)N2[C@H]1C(=O)O [AMPICILLIN]	< 0.016	< 0.016	< 0.016	< 0.016	< 0.016	< 0.016	< 0.016	< 0.016	< 0.016	< 0.016	< 0.016	< 0.016	< 0.016	–
CC[C@H]1OC(=O)[C@H](C)[C@@H](O[C@H]2C[C@@](C)(OC)[C@@H](O)[C@H](C)O2)[C@H](C)[C@@H](O[C@@H]2O[C@H](C)C[C@H](N(C)C)[C@H]2O)[C@](C)(O)C[C@@H](C)CN(C)[C@H](C)[C@@H](O)[C@]1(C)O [AZITHROMYCIN]	< 0.016	< 0.016	< 0.016	< 0.016	< 0.016	< 0.016	< 0.016	< 0.016	< 0.016	< 0.016	< 0.016	< 0.016	< 0.016	–
CO/N=C(\C(=O)N[C@@H]1C(=O)N2C(C(=O)[O-])=C(C[N+]3(C)CCCC3)CS[C@H]12)c1csc(N)n1 [CEFEPIME]	< 0.016	< 0.016	< 0.016	< 0.016	< 0.016	< 0.016	< 0.016	< 0.016	< 0.016	< 0.016	< 0.016	< 0.016	< 0.016	–
CO/N=C(\C(=O)N[C@@H]1C(=O)N2C(C(=O)O)=C(COC(C)=O)CS[C@H]12)c1csc(N)n1 [CEFOTAXIME]	< 0.016	0.03 (≈ 0.0659 µM)	< 0.016	0.03 (≈ 0.0659 µM)	< 0.016	0.03 (≈ 0.0659 µM)	< 0.016	< 0.016	< 0.016	0.03 (≈ 0.0659 µM)	< 0.016	< 0.016	< 0.016	–
CO/N=C(\C(=O)N[C@@H]1C(=O)N2C(C(=O)O)=C(CSc3nc(=O)c(O)nn3C)CS[C@H]12)c1csc(N)n1 [CEFTRIAXONE]	< 0.016	0.06 (≈ 0.108 µM)	< 0.016	0.03 (≈ 0.0541 µM)	< 0.016	0.06 (≈ 0.108 µM)	0.03 (≈ 0.0541 µM)	< 0.016	< 0.016	0.06 (≈ 0.108 µM)	0.06 (≈ 0.108 µM)	0.03 (≈ 0.0541 µM)	< 0.016	–
O=C(O)c1cn(C2CC2)c2cc(N3CCNCC3)c(F)cc2c1=O [CIPROFLOXACIN]	0.125 (≈ 0.377 µM)	0.125 (≈ 0.377 µM)	0.125 (≈ 0.377 µM)	0.125 (≈ 0.377 µM)	0.125 (≈ 0.377 µM)	0.125 (≈ 0.377 µM)	0.125 (≈ 0.377 µM)	0.125 (≈ 0.377 µM)	0.06 (≈ 0.181 µM)	0.125 (≈ 0.377 µM)	0.25 (≈ 0.754 µM)	0.06 (≈ 0.181 µM)	0.03 (≈ 0.0905 µM)	–
CC[C@H]1OC(=O)[C@H](C)[C@@H](O[C@H]2C[C@@](C)(OC)[C@@H](O)[C@H](C)O2)[C@H](C)[C@@H](O[C@@H]2O[C@H](C)C[C@H](N(C)C)[C@H]2O)[C@](C)(OC)C[C@@H](C)C(=O)[C@H](C)[C@@H](O)[C@]1(C)O [CLARITHROMYCIN]	< 0.016	< 0.016	< 0.016	< 0.016	< 0.016	< 0.016	< 0.016	< 0.016	< 0.016	< 0.016	< 0.016	< 0.016	< 0.016	–
C[C@H]1c2cccc(O)c2C(=O)C2=C(O)[C@]3(O)C(=O)C(C(N)=O)=C(O)[C@@H](N(C)C)[C@@H]3[C@@H](O)[C@@H]21.O [DOXYCYCLINE]	0.25	0.5	2	0.5	1	1	1	0.5	0.06	0.25	2	0.06	< 0.016	–
C[C@H]1COc2c(N3CCN(C)CC3)c(F)cc3c(=O)c(C(=O)O)cn1c23.C[C@H]1COc2c(N3CCN(C)CC3)c(F)cc3c(=O)c(C(=O)O)cn1c23.O [LEVOFLOXACIN]	0.125	0.06	0.06	0.125	0.06	0.06	0.06	0.125	< 0.016	0.06	0.125	0.03	< 0.016	–
COc1c(N2C[C@@H]3CCCN[C@@H]3C2)c(F)cc2c(=O)c(C(=O)O)cn(C3CC3)c12 [MOXIFLOXACIN]	0.125 (≈ 0.311 µM)	0.06 (≈ 0.149 µM)	0.06 (≈ 0.149 µM)	0.125 (≈ 0.311 µM)	0.06 (≈ 0.149 µM)	0.06 (≈ 0.149 µM)	0.06 (≈ 0.149 µM)	0.125 (≈ 0.311 µM)	< 0.016	0.06 (≈ 0.149 µM)	0.125 (≈ 0.311 µM)	0.03 (≈ 0.0747 µM)	0.03 (≈ 0.0747 µM)	–
CC1(C)S[C@@H]2[C@H](NC(=O)Cc3ccccc3)C(=O)N2[C@H]1C(=O)O [PENICILLIN G]	–	–	–	–	–	–	–	–	–	–	–	–	–	MIC [1]: <0.016 U/ml; MIC (Leptospira weilii [2]): 0.03 U/ml; MIC [3]: <0.016 U/ml; MIC (Leptospira weilii [4]): 0.06 U/ml; MIC [5]: <0.016 U/ml; MIC [7]: <0.016 U/ml; MIC [8]: <0.016 U/ml; MIC [9]: 0.06 U/ml; MIC [10]: 0.06 U/ml; MIC [11]: 0.06 U/ml; MIC [12]: 0.25 U/ml; MIC [13]: 0.125 U/ml
CN(C)[C@@H]1C(O)=C(C(N)=O)C(=O)[C@@]2(O)C(O)=C3C(=O)c4c(O)cccc4[C@@](C)(O)[C@H]3C[C@@H]12 [TETRACYCLINE]	1 (≈ 2.25 µM)	1 (≈ 2.25 µM)	4 (≈ 9 µM)	0.5 (≈ 1.13 µM)	4 (≈ 9 µM)	1 (≈ 2.25 µM)	1 (≈ 2.25 µM)	0.5 (≈ 1.13 µM)	0.125 (≈ 0.281 µM)	1 (≈ 2.25 µM)	2 (≈ 4.5 µM)	0.125 (≈ 0.281 µM)	< 0.016	–
